Source: PubChem
Sampled rows, rich in hits. Any-hit rate of the full collection: about 0.79%.
hIAP inh – blocks human intestinal alkaline phosphatase | P09923 | purified IAP, CDP-Star luminescence, 30 min | inhibition, % at 10 µM | 0.12% of 330,000 active | AID 2544;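 active = inhibition reaching a set limit with compound at 10 µM in the primary screen, cut at about 35% in these data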;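 also: plate controls were DMSO wells with enzyme for no effect and no-enzyme buffer wells for full effect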
Target sequence (P09923 whole entry, looked up): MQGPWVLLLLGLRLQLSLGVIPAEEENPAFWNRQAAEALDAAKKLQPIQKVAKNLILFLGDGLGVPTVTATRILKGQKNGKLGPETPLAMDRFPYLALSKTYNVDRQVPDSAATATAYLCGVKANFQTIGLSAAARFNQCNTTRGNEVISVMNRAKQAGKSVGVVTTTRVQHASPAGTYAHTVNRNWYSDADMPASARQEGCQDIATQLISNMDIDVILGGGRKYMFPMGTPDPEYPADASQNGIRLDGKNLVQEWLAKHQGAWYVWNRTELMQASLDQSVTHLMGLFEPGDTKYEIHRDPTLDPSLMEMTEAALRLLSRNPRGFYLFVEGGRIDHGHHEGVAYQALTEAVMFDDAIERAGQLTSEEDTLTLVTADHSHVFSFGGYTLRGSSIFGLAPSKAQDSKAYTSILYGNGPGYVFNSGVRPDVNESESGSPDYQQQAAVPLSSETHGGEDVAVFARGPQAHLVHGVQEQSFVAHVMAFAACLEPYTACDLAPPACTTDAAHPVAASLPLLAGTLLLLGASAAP
mIAP activ – mouse IAP activation. 0.24% of 330,000 active. muIAP, CDP-Star luminescence, 30 min; hits give high values; 1 = vehicle-only enzyme signal, 0 = enzyme-free wells. AID 2805. activation factor at 10 µM;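 active = activation factor of at least 2 at 20 µM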
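System: Mouse IAP enzyme | Also added: CDP-Star substrate | Dosing: Compounds dispensed in DMSO | Schedule: 30 min enzyme-substrate-compound incubation at room temperature | Technique: Chemiluminescence readout | Control set: DMSO-only wells and no-enzyme negative control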
bIAP inhibitor – blocks bovine intestinal alkaline phosphatase activity; inhibition, % at 20 µM; purified bovine IAP, CDP-star luminescence, 30 min; AID 1019; 190,000 tested, under 10 active;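 active = over 50% inhibition of intestinal alkaline phosphatase at 20 µM in the single-dose screen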
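Assay system: bovine IAP enzyme; medium: DEA buffer 100 mM, pH 9.8, with MgCl2 1.0 mM, ZnCl2 0.02 mM; doses: 20 µM single dose; incubation: enzyme reaction for 30 min at room temperature; detection: CDP-star luminescence signal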
mIAP block – mouse IAP inhibition. inhibition, % at 10 µM. 0.2% of 330,000 active. purified mouse IAP, CDP-Star luminescence, 30 min;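 active = inhibition of at least 40% at 10 µM in the primary screen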;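 also: plate controls were DMSO with enzyme for no effect and no enzyme wells for full effect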
bIAP activator – intestinal alkaline phosphatase (bovine) activation | purified bovine IAP, CDP-star luminescence, 30 min; hits give high values; fold of DMSO-control signal, blank-subtracted | activation factor at 20 µM | 0.17% of 200,000 active | AID 1016;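 active = activation factor of 2 or more at 20 µM, a signal rise over negative controls twice the positive control's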
hIAP act – increases human intestinal alkaline phosphatase activity; P09923; purified human IAP, CDP-Star luminescence, 30 min; hits give high values; 1 = vehicle-only enzyme, 0 = enzyme-free background; activation factor at 10 µM; 0.16% of 330,000 active; AID 2524;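 active = activation factor of the enzyme at least 2-fold when tested at 20 µM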
An asterisk follows results filed as active; i = inactive; x = no result given.

SMILES	hIAP inh	mIAP activ	bIAP inhibitor	mIAP block	bIAP activator	hIAP act
Cc1ccc(NS(=O)(=O)c2ccc(NC(=O)c3cccs3)cc2)c(C)c1	4.6	0.886	-3.1	11.4	1	0.954
CC(Cc1cccs1)NC(=O)Nc1cccc(Cl)c1 (stereo not given)	5.7	2.27*	30.5	-127.3	0.7	0.943
O=C(Nc1cccc(Cl)c1)NC1CCCCC1	-8.9	1.93	5.6	-92.9	0.9	1.09
Cc1cn2c(=O)c(C(=O)NCc3ccc4c(c3)OCO4)cnc2s1	-2.3	0.953	x	4.7	x	1.02
CC(=O)N1CCOc2ccc(S(=O)(=O)N3CCC(C(=O)Nc4ccc(C)cc4)CC3)cc21	-36.5	1.17	x	-17.3	x	1.36
COc1cccc(NCc2cc3c(C(C)(C)C)nn(-c4ccccc4)c3[nH]c2=O)c1	-3.1	1.08	-280.5	-8.5	3.8*	1.03
Fc1ccc(NC(=S)NC2CC3CCCC(C2)N3Cc2cccs2)cc1 (stereo not given)	-7.5	2.81*	-40.8	-181.1	1.4	1.07
N#C/C(=C(/O)COC(=O)CSc1ccc2ccccc2c1)c1nc2ccccc2[nH]1	-142.6	0.78	43.3	22.0	0.6	2.43*
Cc1ccc(SCc2nc3ccccc3n2CC(=O)Nc2c(C)cccc2C)cc1	13.1	1.75	-37.7	-75.3	1.4	0.869
CCCCCCC(=O)N=Nc1c(O)[nH]c2ccc([N+](=O)[O-])cc12	-15.7	0.83	-17.0	17.0	1.2	1.16
CCc1cccc(NC(=O)C2CCN(S(=O)(=O)c3ccc4c(c3)CC(C)N4C(C)=O)CC2)c1 (stereo not given)	4.2	2.15*	x	-115.3	x	0.958
CC(C)N(C)Cc1nnnn1CC(=O)N(C)Cc1ccc(F)cc1	-6.3	0.953	x	4.7	x	1.06
CSC1=C(C#N)C(c2ccccc2)C(C(C)=O)=C(C)N1 (stereo not given)	6.9	0.986	7.7	1.4	0.9	0.931
Cc1ccc(NC(=O)C2CCN(S(=O)(=O)c3ccc4c(c3)NC(=O)C(C)S4)CC2)cc1Cl (stereo not given)	-52.9	2.37*	x	-137.2	x	1.53
CNC[C@@H]1Oc2ccc(NC(=O)Nc3ccccc3)cc2C(=O)N([C@@H](C)CO)C[C@H]1C	-8.3	2.32*	x	-131.7	x	1.08
COc1ccc(OCCNC(=O)Nc2cc(F)c(F)cc2Cl)cc1	-10.9	1.86	-5.1	-86.5	1.1	1.11
COc1ccc(C(CNC(=O)C2CC(=O)N(Cc3ccccc3)C2)N2CCOCC2)cc1 (stereo not given)	3.4	0.929	x	7.1	x	0.966
CC1CCCN(C(C(=O)Nc2ccc3c(c2)OCCO3)c2ccccc2)C1 (stereo not given)	0.1	1.22	-13.2	-22.0	1.1	0.999
S=C(NCCSCc1c(Cl)cccc1Cl)Nc1ccccc1	-6.5	2.48*	26.2	-148.5	0.7	1.06
COc1ccc(N2CCN(C(=O)C3(S(=O)(=O)c4ccc(C)cc4)CC3)CC2)cc1	-10.4	0.907	x	9.3	x	1.1
Cc1ccc(S(=O)(=O)Nc2ccc(NC(=O)Nc3cccc(C(F)(F)F)c3)cc2)cc1	-8.9	2.61*	12.7	-160.6	0.9	1.09
COc1ccc2c(c1)c(=O)cc(C)n2CC(=O)NCc1ccco1	-8.6	1.01	-429.9	-1.0	5.3*	1.09
CC(=O)c1sc(NC(=O)C(C)Oc2ccc3c(C)cc(=O)oc3c2)nc1C (stereo not given)	2.0	1	x	0.0	x	0.98
CCOC(=O)C[C@H]1c2cc(F)ccc2S(=O)(=O)N1C1CCCC1	1.2	0.935	x	6.5	x	0.988
CCOC(=O)c1ccc(N2CCN(c3ccc(F)cc3)CC2)c(NC(=O)Nc2cccc(OC)c2)c1	-14.7	2.84*	33.2	-183.6	0.7	1.15
SMILES	hIAP inh	mIAP activ	bIAP inhibitor	mIAP block	bIAP activator	hIAP act
Nn1c(-c2ccccc2Cl)nnc1-c1ccccc1Cl	4.6	1.01	-156.7	-1.2	2.6*	0.954
O=C(Nc1cccc(Cl)c1)Nc1cc(S(=O)(=O)N2CCOCC2)ccc1N1CCCC1	-18.2	3.72*	-2.1	-272.3	1	1.18
Cc1ccc(NC(=O)COc2ccccc2CNC(C)(C)CC(C)(C)C)cc1	11.0	1.57	i	-57.5	30.3*	0.89
Cc1cc(C)c(S(=O)(=O)N2CCOC2CNC(=O)C(=O)NCc2cccnc2)c(C)c1 (stereo not given)	11.0	0.959	12.3	4.1	0.9	0.89
O=C(Nc1ccc(F)cc1F)Nc1csc2ccccc12	4.0	2.28*	x	-128.1	x	0.96
CCOC(=O)CSc1n[nH]c(-c2ccco2)n1	-3.3	0.93	4.7	7.0	1	1.03
CCN(CC)CCn1c(NCc2nc3ccccc3n2Cc2ccccc2)nc2ccccc21	4.0	1.45	-100.8	-45.0	2*	0.96
COc1cccc(NC(=O)NCCCSC2CCCCC2)c1	11.5	2.26*	16.0	-125.7	0.8	0.885
CN(C)S(=O)(=O)c1cccc(NC(=O)C2Cc3ccccc3CN2C(=O)c2ccccc2)c1 (stereo not given)	-9.3	1.13	x	-13.2	x	1.09
C#CCOCCOCCOCCNc1nc(N2CCN(C(=O)[C@H](Cc3cc4ccccc4[nH]3)n3cc([C@@H](N)CC(C)C)nn3)CC2)nc(N2CCN(C(=O)[C@H](Cc3cc4ccccc4[nH]3)n3cc([C@@H](N)CC(C)C)nn3)CC2)n1	-12.1	2.09*	-220.4	-109.2	3.2*	1.12
S=C(NCc1ccc2c(c1)OCO2)Nc1ccc(-c2nc3ccccc3[nH]2)cc1	-20.0	2.31*	7.0	-131.3	0.9	1.2
CCCOc1ccc(CNC(=S)NCc2ccc(OC(C)C)cc2)cc1	-22.1	4.15*	-1.7	-315.0	1	1.22
CC(Sc1nnc(-c2ccco2)o1)C(=O)Nc1ccc(OC(F)F)cc1 (stereo not given)	-10.2	0.486	x	51.4*	x	1.1
C[C@H]1COC(=O)[C@H](CC(=O)OC(C)(C)C)C/C=C\C[C@@H](CC(=O)NCCO)C(=O)N1	7.1	1.02	x	-1.7	x	0.929
COc1ccc(-c2nn(-c3ccccc3C)cc2CNCCc2cnc[nH]2)cc1F	-49.7	1.03	-129.2	-3.0	2.3*	1.5
NC(=O)c1cc(S(=O)(=O)N2CCOCC2)ccc1N1CCCC1	30.1	0.972	x	2.8	x	0.699
CCOCCCNC(=S)N1C2CCC1CC(NC(=O)Nc1ccc(C(=O)OCC)cc1)C2 (stereo not given)	-37.9	2.2*	-38.1	-120.1	1.4	1.38
O=C1CC2(CCN(S(=O)(=O)c3ccccc3F)CC2)Oc2ccccc21	13.8	0.912	x	8.8	x	0.862
COCCOCCn1c(/C=C/c2ccccc2)nc2ccccc21	8.9	0.999	6.0	0.1	0.9	0.911
C[C@H](CO)N1C[C@H](C)[C@@H](CN(C)C(=O)Nc2ccc3c(c2)OCO3)Oc2ccc(NC(=O)Nc3ccc4c(c3)OCO4)cc2C1=O	-15.4	2.39*	x	-139.2	x	1.15
